Data taken from ChEMBL document CHEMBL4689842, “EUbOPEN Chemogenomics Library wave 1” (2021).
Values joined by “and” are separate entries in the source; they are usually repeats but may differ in a detail not shown here. Identical values can stand only once.

System: HEK-293T
Assay: Multiplex assay against HEK293T;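 as to Population Tubulin-Different-Phenotype (%): share of the cells with healthy nuclei that show this phenotype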
Format: toxicity, cell-based
Details: human
In short: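 Imaging took place on a CQ1 microscope at 37°C and 5% CO2 once compound had been added to live cells stained at seeding with Hoechst33342, BioTracker Green Microtubule Cytoskeleton Dye, MitoTracker Red and Annexin V Alexa Fluor 680. CellPathfinder machine-learning gating classed cells as Hoechst high-intensity objects or normal cells, classed normal cells as having healthy, pyknosed or fragmented nuclei, and classed pyknosed cells as mitotic or apoptotic. Tubulin, mitochondrial-mass and membrane-permeability phenotypes are per cents of the healthy-nucleus cells.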

[1] = 12 h, 1 µM, compound concentration 1 uM, replicate 1
[2] = 12 h, 1 µM, compound concentration 1 uM, replicate 2
[3] = 12 h, 10 µM, compound concentration 10 uM, replicate 1
[4] = 12 h, 10 µM, compound concentration 10 uM, replicate 2
[5] = 24 h, 1 µM, compound concentration 1 uM, replicate 1
[6] = 24 h, 1 µM, compound concentration 1 uM, replicate 2
[7] = 24 h, 10 µM, compound concentration 10 uM, replicate 1
[8] = 24 h, 10 µM, compound concentration 10 uM, replicate 2
[9] = 48 h, 1 µM, compound concentration 1 uM, replicate 1
[10] = 48 h, 1 µM, compound concentration 1 uM, replicate 2
[11] = 48 h, 10 µM, compound concentration 10 uM, replicate 1
[12] = 48 h, 10 µM, compound concentration 10 uM, replicate 2

O=C1NCN(c2ccccc2)C12CCN(CCCOc1ccc(F)cc1)CC2 [SPIRAMIDE]
Population Apoptotic (%) [1]: 41%
Population Fragmented Nuclei (%) [1]: 15%
Population Hoechst High Intensity Objects (%) [1]: 12%
Population Membrane Permeable-Phenotype (%) [1]: 4%
Population Mitochondria Different-Phenotype (%) [1]: 81%
Population Mitotic Cells (%) [1]: 58%
Population Normal (%) [1]: 87%
Population Pyknosed Nuclei (%) [1]: 45%
Population Tubulin-Different-Phenotype (%) [1]: 35%
Total Cell Count [1]: 216
Population Apoptotic (%) [2]: 11%
Population Fragmented Nuclei (%) [2]: 10%
Population Healthy Nuclei (%) [2]: 38%
Population Hoechst High Intensity Objects (%) [2]: 7%
Population Membrane Permeable-Phenotype (%) [2]: 12%
Population Mitochondria Different-Phenotype (%) [2]: 11%
Population Mitotic Cells (%) [2]: 88%
Population Normal (%) [2]: 92%
Population Pyknosed Nuclei (%) [2]: 50%
Population Tubulin-Different-Phenotype (%) [2]: 20%
Total Cell Count [2]: 179
Population Apoptotic (%) [3]: 66%
Population Fragmented Nuclei (%) [3]: 16%
Population Healthy Nuclei (%) [3]: 13%
Population Hoechst High Intensity Objects (%) [3]: 17%
Population Membrane Permeable-Phenotype (%) [3]: 0%
Population Mitochondria Different-Phenotype (%) [3]: 95%
Population Mitotic Cells (%) [3]: 33%
Population Normal (%) [3]: 82%
Population Pyknosed Nuclei (%) [3]: 70%
Population Tubulin-Different-Phenotype (%) [3]: 95%
Total Cell Count [3]: 210
Population Apoptotic (%) [4]: 19%
Population Fragmented Nuclei (%) [4]: 3%
Population Healthy Nuclei (%) [4]: 34%
Population Hoechst High Intensity Objects (%) [4]: 2%
Population Membrane Permeable-Phenotype (%) [4]: 7%
Population Mitochondria Different-Phenotype (%) [4]: 55%
Population Mitotic Cells (%) [4]: 80%
Population Normal (%) [4]: 97%
Population Pyknosed Nuclei (%) [4]: 62%
Population Tubulin-Different-Phenotype (%) [4]: 46%
Total Cell Count [4]: 194
Population Apoptotic (%) [5]: 50%
Population Fragmented Nuclei (%) [5]: 13%
Population Healthy Nuclei (%) [5]: 57%
Population Hoechst High Intensity Objects (%) [5]: 10%
Population Membrane Permeable-Phenotype (%) [5]: 0%
Population Mitochondria Different-Phenotype (%) [5]: 66%
Population Mitotic Cells (%) [5]: 50%
Population Normal (%) [5]: 89%
Population Pyknosed Nuclei (%) [5]: 28%
Population Tubulin-Different-Phenotype (%) [5]: 34%
Total Cell Count [5]: 248
Population Apoptotic (%) [6]: 6%
Population Fragmented Nuclei (%) [6]: 8%
Population Healthy Nuclei (%) [6]: 61%
Population Hoechst High Intensity Objects (%) [6]: 3%
Population Membrane Permeable-Phenotype (%) [6]: 6%
Population Mitochondria Different-Phenotype (%) [6]: 17%
Population Mitotic Cells (%) [6]: 93%
Population Normal (%) [6]: 96%
Population Pyknosed Nuclei (%) [6]: 30%
Population Tubulin-Different-Phenotype (%) [6]: 29%
Total Cell Count [6]: 207
Population Apoptotic (%) [7]: 69%
Population Fragmented Nuclei (%) [7]: 17%
Population Healthy Nuclei (%) [7]: 19%
Population Hoechst High Intensity Objects (%) [7]: 17%
Population Membrane Permeable-Phenotype (%) [7]: 5%
Population Mitochondria Different-Phenotype (%) [7]: 97%
Population Mitotic Cells (%) [7]: 30%
Population Normal (%) [7]: 82%
Population Pyknosed Nuclei (%) [7]: 62%
Population Tubulin-Different-Phenotype (%) [7]: 100%
Total Cell Count [7]: 231
Population Apoptotic (%) [8]: 21%
Population Fragmented Nuclei (%) [8]: 3%
Population Healthy Nuclei (%) [8]: 54%
Population Hoechst High Intensity Objects (%) [8]: 1%
Population Membrane Permeable-Phenotype (%) [8]: 2%
Population Mitochondria Different-Phenotype (%) [8]: 59%
Population Mitotic Cells (%) [8]: 78%
Population Normal (%) [8]: 98%
Population Pyknosed Nuclei (%) [8]: 42%
Population Tubulin-Different-Phenotype (%) [8]: 59%
Total Cell Count [8]: 256
Population Apoptotic (%) [9]: 35%
Population Fragmented Nuclei (%) [9]: 10%
Population Healthy Nuclei (%) [9]: 77%
Population Hoechst High Intensity Objects (%) [9]: 7%
Population Membrane Permeable-Phenotype (%) [9]: 1%
Population Mitochondria Different-Phenotype (%) [9]: 26%
Population Mitotic Cells (%) [9]: 64%
Population Normal (%) [9]: 92%
Population Pyknosed Nuclei (%) [9]: 12%
Population Tubulin-Different-Phenotype (%) [9]: 22%
Total Cell Count [9]: 484
Population Apoptotic (%) [10]: 8%
Population Fragmented Nuclei (%) [10]: 4%
Population Healthy Nuclei (%) [10]: 82%
Population Hoechst High Intensity Objects (%) [10]: 2%
Population Membrane Permeable-Phenotype (%) [10]: 7%
Population Mitochondria Different-Phenotype (%) [10]: 7%
Population Mitotic Cells (%) [10]: 91%
Population Normal (%) [10]: 97%
Population Pyknosed Nuclei (%) [10]: 13%
Population Tubulin-Different-Phenotype (%) [10]: 20%
Total Cell Count [10]: 363
Population Apoptotic (%) [11]: 59%
Population Fragmented Nuclei (%) [11]: 17%
Population Healthy Nuclei (%) [11]: 30%
Population Hoechst High Intensity Objects (%) [11]: 18%
Population Membrane Permeable-Phenotype (%) [11]: 0%
Population Mitochondria Different-Phenotype (%) [11]: 98%
Population Mitotic Cells (%) [11]: 40%
Population Normal (%) [11]: 81%
Population Pyknosed Nuclei (%) [11]: 51%
Population Tubulin-Different-Phenotype (%) [11]: 89%
Total Cell Count [11]: 227
Population Apoptotic (%) [12]: 21%
Population Fragmented Nuclei (%) [12]: 4%
Population Healthy Nuclei (%) [12]: 77%
Population Hoechst High Intensity Objects (%) [12]: 4%
Population Membrane Permeable-Phenotype (%) [12]: 1%
Population Mitochondria Different-Phenotype (%) [12]: 29%
Population Mitotic Cells (%) [12]: 78%
Population Normal (%) [12]: 95%
Population Pyknosed Nuclei (%) [12]: 17%
Population Tubulin-Different-Phenotype (%) [12]: 44%
Total Cell Count [12]: 383

COc1cc2nccc(Oc3ccc(NC(=O)Nc4cc(C)on4)c(Cl)c3)c2cc1OC.O
Population Apoptotic (%) [1]: 28% and 23%
Population Fragmented Nuclei (%) [1]: 14%
Population Healthy Nuclei (%) [1]: 55% and 71%
Population Hoechst High Intensity Objects (%) [1]: 12% and 10%
Population Mitotic Cells (%) [1]: 72% and 76%
Population Normal (%) [1]: 87% and 89%
Population Pyknosed Nuclei (%) [1]: 30% and 14%
Total Cell Count [1]: 660 and 667
Population Apoptotic (%) [2]: 18% and 12%
Population Fragmented Nuclei (%) [2]: 3% and 9%
Population Healthy Nuclei (%) [2]: 86%
Population Hoechst High Intensity Objects (%) [2]: 2%
Population Mitotic Cells (%) [2]: 81% and 87%
Population Normal (%) [2]: 97%
Population Pyknosed Nuclei (%) [2]: 10% and 4%
Total Cell Count [2]: 918 and 1845
Population Apoptotic (%) [3]: 82%
Population Fragmented Nuclei (%) [3]: 11%
Population Healthy Nuclei (%) [3]: 21%
Population Hoechst High Intensity Objects (%) [3]: 13%
Population Membrane Permeable-Phenotype (%) [3]: 2%
Population Mitochondria Different-Phenotype (%) [3]: 100%
Population Mitotic Cells (%) [3]: 17%
Population Normal (%) [3]: 86%
Population Tubulin-Different-Phenotype (%) [3]: 97%
Total Cell Count [3]: 260
Population Apoptotic (%) [4]: 59%
Population Fragmented Nuclei (%) [4]: 3%
Population Healthy Nuclei (%) [4]: 30%
Population Hoechst High Intensity Objects (%) [4]: 1%
Population Membrane Permeable-Phenotype (%) [4]: 8%
Population Mitochondria Different-Phenotype (%) [4]: 88%
Population Mitotic Cells (%) [4]: 40%
Population Normal (%) [4]: 98%
Population Pyknosed Nuclei (%) [4]: 66%
Population Tubulin-Different-Phenotype (%) [4]: 94%
Total Cell Count [4]: 226
Population Apoptotic (%) [5]: 39% and 22%
Population Fragmented Nuclei (%) [5]: 14% and 17%
Population Healthy Nuclei (%) [5]: 63% and 74%
Population Hoechst High Intensity Objects (%) [5]: 11% and 8%
Population Membrane Permeable-Phenotype (%) [5]: 10%
Population Mitotic Cells (%) [5]: 60% and 77%
Population Normal (%) [5]: 88% and 92%
Population Pyknosed Nuclei (%) [5]: 22% and 8%
Total Cell Count [5]: 680 and 875
Population Healthy Nuclei (%) [6]: 89% and 68%
Population Hoechst High Intensity Objects (%) [6]: 4% and 3%
Population Membrane Permeable-Phenotype (%) [6]: 14% and 8%
Population Mitotic Cells (%) [6]: 81% and 95%
Population Normal (%) [6]: 95% and 96%
Population Apoptotic (%) [7]: 89%
Population Fragmented Nuclei (%) [7]: 12%
Population Healthy Nuclei (%) [7]: 30%
Population Hoechst High Intensity Objects (%) [7]: 14%
Population Membrane Permeable-Phenotype (%) [7]: 3%
Population Mitochondria Different-Phenotype (%) [7]: 100%
Population Mitotic Cells (%) [7]: 10%
Population Normal (%) [7]: 85%
Population Pyknosed Nuclei (%) [7]: 56%
Population Tubulin-Different-Phenotype (%) [7]: 100%
Total Cell Count [7]: 253
Population Apoptotic (%) [8]: 76%
Population Fragmented Nuclei (%) [8]: 2%
Population Healthy Nuclei (%) [8]: 50%
Population Hoechst High Intensity Objects (%) [8]: 1%
Population Membrane Permeable-Phenotype (%) [8]: 2%
Population Mitochondria Different-Phenotype (%) [8]: 98%
Population Mitotic Cells (%) [8]: 23%
Population Normal (%) [8]: 98%
Population Pyknosed Nuclei (%) [8]: 47%
Population Tubulin-Different-Phenotype (%) [8]: 97%
Total Cell Count [8]: 258
Population Apoptotic (%) [11]: 73%
Population Fragmented Nuclei (%) [11]: 14%
Population Healthy Nuclei (%) [11]: 40%
Population Hoechst High Intensity Objects (%) [11]: 11%
Population Membrane Permeable-Phenotype (%) [11]: 2%
Population Mitochondria Different-Phenotype (%) [11]: 96%
Population Mitotic Cells (%) [11]: 26%
Population Normal (%) [11]: 88%
Population Pyknosed Nuclei (%) [11]: 45%
Population Tubulin-Different-Phenotype (%) [11]: 98%
Total Cell Count [11]: 272
Population Apoptotic (%) [12]: 83%
Population Fragmented Nuclei (%) [12]: 3%
Population Healthy Nuclei (%) [12]: 72%
Population Hoechst High Intensity Objects (%) [12]: 2%
Population Membrane Permeable-Phenotype (%) [12]: 1%
Population Mitochondria Different-Phenotype (%) [12]: 91%
Population Mitotic Cells (%) [12]: 16%
Population Normal (%) [12]: 97%
Population Pyknosed Nuclei (%) [12]: 23%
Total Cell Count [12]: 292
